Measurements: ChEMBL document CHEMBL3861990, “Elaboration of a proprietary thymidylate kinase inhibitor motif towards anti-tuberculosis agents” (Bioorg Med Chem, 2016)

Experiment: Inhibition of recombinant Mycobacterium tuberculosis TMPK expressed in Escherichia coli using dTMP as substrate in presence of ATP/pyruvate kinase/lactate dehydrogenase/nucleoside diphosphate kinase by coupled spectrophotometric assay
Method in brief: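 Coupled assay read at 334 nm. Medium: 50 mM Tris-HCl pH 7.4, 50 mM KCl, 2 mM MgCl2, 0.2 mM NADH, 1 mM phosphoenolpyruvate, and 2 units each of LDH, pyruvate kinase and NDP kinase. ATP fixed at 0.5 mM and dTMP at 0.05 mM. Analogues varied from 0.01 to 1 mM. Result reported as Ki.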

SMILES	Ki [µM]
Cc1cn(C/C=C\CN2c3cccc4cccc(c34)S2(=O)=O)c(=O)[nH]c1=O	0.27

Experiment: Inhibition of recombinant Mycobacterium tuberculosis TMPK using dTMP as substrate measured after 1 min in presence of ATP/pyruvate kinase/lactate dehydrogenase/nucleoside diphosphate kinase by coupled spectrophotometric assay
Method in brief: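 Medium: 50 mM Tris-HCl pH 7.4, 50 mM KCl, 2 mM MgCl2, 0.2 mM NADH, 1 mM phosphoenolpyruvate, and 2 units each of LDH, pyruvate kinase and NDP kinase. ATP fixed at 0.5 mM and dTMP at 0.05 mM. Analogues varied from 0.01 to 1 mM. Result reported as Ki.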

SMILES	Ki [µM]
Nc1nc(=O)n([C@H]2C[C@H](O)[C@@H](CO)O2)cc1Br	5
Cc1cn(CC2CCN(Cc3ccc(Oc4ccccc4)cc3)C2)c(=O)[nH]c1=O (racemic)	267
Cc1cn([C@H]2CCCN(Cc3ccc(Oc4ccccc4)cc3)C2)c(=O)[nH]c1=O	21.5
Cc1cn(C2CCCN(C(=O)c3cccc(Oc4ccccc4)c3)C2)c(=O)[nH]c1=O (racemic)	2.1
Cc1cn(CC2CCN(Cc3cccc(Oc4ccccc4)c3)C2)c(=O)[nH]c1=O (racemic)	111
Cc1cn([C@@H]2CCCN(Cc3ccc(Oc4ccccc4)cc3)C2)c(=O)[nH]c1=O	138
Cc1cn(CC2CCCN(Cc3cccc(Oc4ccccc4)c3)C2)c(=O)[nH]c1=O (racemic)	186
Cc1cn(C2CCCN(C(=O)c3ccc(Oc4ccccc4)cc3)C2)c(=O)[nH]c1=O (racemic)	14.4
Cc1cn([C@@H]2CCN(Cc3cccc(Oc4ccccc4)c3)C2)c(=O)[nH]c1=O	8.2
Cc1cn(C2CCCN(Cc3ccc(Oc4ccccc4)cc3)C2)c(=O)[nH]c1=O (racemic)	22.3
Cc1cn([C@H]2CCN(Cc3cccc(Oc4ccccc4)c3)C2)c(=O)[nH]c1=O	7.8
